Columns and labels:
THP-1 = assay: Antiinflammatory activity in human THP1 cells assessed as inhibition of LPS-induced TNFalpha production after 4 hrs by ELISA; assay type: functional, cell-based; settings: THP-1, 4 h
Outline: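 THP-1 cells primed 3–4 days with 100 nM calcitriol in RPMI-1640 containing 10% FBS, then cultured overnight without calcitriol. Resuspended in RPMI-1640 with 25 mM HEPES at 1.5×10^5 cells/mL. Compound and E. coli O111:B4 LPS added together, 4 h at 37 °C in 5% CO2. TNFα measured in the centrifuged supernatant by ELISA.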

[1] = biological target: Mitogen-activated protein kinase 14 (Homo sapiens, UniProt Q16539); assay: Inhibition of recombinant p38alpha after 15 mins
Mitogen-activated protein kinase 14, sequence (Q16539 whole entry): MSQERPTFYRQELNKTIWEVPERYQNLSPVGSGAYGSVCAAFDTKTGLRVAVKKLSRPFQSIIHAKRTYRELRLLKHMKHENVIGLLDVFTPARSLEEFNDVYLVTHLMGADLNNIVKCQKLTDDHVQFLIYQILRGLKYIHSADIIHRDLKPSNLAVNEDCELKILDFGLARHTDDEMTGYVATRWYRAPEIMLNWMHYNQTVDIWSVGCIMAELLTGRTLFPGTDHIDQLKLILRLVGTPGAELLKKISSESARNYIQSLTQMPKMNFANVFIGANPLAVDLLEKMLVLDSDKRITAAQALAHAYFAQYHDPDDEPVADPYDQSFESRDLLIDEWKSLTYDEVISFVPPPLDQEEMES
Outline: (§1)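 Each recombinant kinase was assayed with ATP at its own Km.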

[2] = biological target: T1, Inhibitor of nuclear factor kappa-B kinase subunit alpha (Homo sapiens, UniProt O15111); assay: Inhibition of recombinant IKKalpha after 15 mins
T1 sequence (O15111 whole entry): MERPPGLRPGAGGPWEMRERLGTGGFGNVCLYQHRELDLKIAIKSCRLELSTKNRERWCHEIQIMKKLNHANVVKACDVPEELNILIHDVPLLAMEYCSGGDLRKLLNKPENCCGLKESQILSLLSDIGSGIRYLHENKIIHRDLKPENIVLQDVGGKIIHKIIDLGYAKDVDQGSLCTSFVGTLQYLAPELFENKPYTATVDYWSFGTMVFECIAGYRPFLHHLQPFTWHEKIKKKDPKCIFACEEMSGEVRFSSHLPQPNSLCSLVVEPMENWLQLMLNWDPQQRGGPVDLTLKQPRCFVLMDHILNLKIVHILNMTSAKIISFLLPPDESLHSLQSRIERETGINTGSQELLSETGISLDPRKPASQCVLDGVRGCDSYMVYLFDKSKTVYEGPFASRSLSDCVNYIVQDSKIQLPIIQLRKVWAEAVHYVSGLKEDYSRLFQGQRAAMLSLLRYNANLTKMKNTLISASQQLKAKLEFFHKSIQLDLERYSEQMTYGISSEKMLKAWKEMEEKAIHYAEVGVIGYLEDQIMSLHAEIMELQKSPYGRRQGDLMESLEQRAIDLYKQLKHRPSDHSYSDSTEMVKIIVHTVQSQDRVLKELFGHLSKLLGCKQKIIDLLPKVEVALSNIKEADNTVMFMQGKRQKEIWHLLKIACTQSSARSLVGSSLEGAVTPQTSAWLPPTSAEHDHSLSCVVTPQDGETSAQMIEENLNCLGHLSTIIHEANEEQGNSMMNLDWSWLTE

[3] = biological target: Glycogen synthase kinase-3 beta (Homo sapiens, UniProt P49841); assay: Inhibition of recombinant GSK3-beta after 15 mins; outline: as §1
Glycogen synthase kinase-3 beta, sequence (P49841 whole entry): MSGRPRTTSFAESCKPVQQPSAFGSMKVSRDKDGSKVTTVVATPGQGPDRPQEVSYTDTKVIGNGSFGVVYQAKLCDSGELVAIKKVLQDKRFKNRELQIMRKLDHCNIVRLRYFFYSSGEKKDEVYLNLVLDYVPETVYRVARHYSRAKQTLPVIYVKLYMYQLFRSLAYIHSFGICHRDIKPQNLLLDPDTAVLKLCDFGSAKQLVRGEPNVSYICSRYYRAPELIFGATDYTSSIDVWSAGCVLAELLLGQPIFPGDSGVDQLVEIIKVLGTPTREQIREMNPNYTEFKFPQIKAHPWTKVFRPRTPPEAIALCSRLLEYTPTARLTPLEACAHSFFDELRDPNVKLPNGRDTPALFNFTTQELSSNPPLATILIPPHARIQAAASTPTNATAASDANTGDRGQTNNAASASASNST

[4] = biological target: Mitogen-activated protein kinase 10 (Homo sapiens, UniProt P53779); assay: Inhibition of recombinant JNK3 after 15 mins; outline: as §1
Mitogen-activated protein kinase 10, sequence (P53779 whole entry): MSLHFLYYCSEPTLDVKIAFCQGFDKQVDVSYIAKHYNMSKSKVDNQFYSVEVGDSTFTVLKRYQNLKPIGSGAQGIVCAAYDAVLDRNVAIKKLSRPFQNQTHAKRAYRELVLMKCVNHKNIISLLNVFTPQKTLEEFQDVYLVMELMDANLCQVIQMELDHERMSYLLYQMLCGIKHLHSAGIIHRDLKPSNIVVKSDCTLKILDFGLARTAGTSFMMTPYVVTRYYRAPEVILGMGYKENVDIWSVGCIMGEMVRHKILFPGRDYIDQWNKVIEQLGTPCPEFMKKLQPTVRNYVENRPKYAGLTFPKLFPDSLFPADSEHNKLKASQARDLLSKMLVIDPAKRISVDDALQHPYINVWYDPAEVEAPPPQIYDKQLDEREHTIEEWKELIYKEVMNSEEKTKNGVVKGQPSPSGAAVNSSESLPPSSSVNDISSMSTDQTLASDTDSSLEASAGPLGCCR

[5] = biological target: Cyclin-dependent kinase 2 (Homo sapiens, UniProt P24941); assay: Inhibition of recombinant CDK2 after 15 mins
[6] = biological target: T2, Inhibitor of nuclear factor kappa-B kinase subunit beta (Homo sapiens, UniProt O14920); assay: Inhibition of purified His-tagged IKK-beta after 15 mins
T2 sequence (O14920 whole entry): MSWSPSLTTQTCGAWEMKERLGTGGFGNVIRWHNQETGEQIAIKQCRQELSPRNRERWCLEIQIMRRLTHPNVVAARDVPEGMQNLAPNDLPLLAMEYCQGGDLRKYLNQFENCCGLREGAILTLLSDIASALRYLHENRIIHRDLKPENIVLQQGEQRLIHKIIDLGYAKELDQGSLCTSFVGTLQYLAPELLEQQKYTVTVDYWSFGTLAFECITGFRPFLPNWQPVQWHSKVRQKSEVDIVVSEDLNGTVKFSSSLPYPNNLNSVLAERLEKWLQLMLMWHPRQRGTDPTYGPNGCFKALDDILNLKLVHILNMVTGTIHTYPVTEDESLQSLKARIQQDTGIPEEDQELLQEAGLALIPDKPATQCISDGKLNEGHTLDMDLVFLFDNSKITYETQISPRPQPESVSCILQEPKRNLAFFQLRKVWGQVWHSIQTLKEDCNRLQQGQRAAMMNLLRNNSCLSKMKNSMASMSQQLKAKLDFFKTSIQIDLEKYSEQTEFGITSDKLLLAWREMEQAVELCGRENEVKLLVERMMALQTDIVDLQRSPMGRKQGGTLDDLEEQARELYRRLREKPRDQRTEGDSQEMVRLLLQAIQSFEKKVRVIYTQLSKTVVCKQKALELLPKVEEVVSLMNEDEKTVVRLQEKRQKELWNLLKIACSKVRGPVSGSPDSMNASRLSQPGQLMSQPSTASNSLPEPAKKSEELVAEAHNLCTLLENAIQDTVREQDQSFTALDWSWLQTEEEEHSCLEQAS

[7] = Apparent permeability of the compound at pH 7.4 by PAMPA method; assay type: ADME

| SMILES | IC50 (THP-1) | IC50 [6] | other results |
| --- | --- | --- | --- |
| CN(C)CCCNC(=O)c1ccc(-c2cnc3ccc(NCc4ccc(Cl)c(Cl)c4)nn23)cc1 | > 30 µM | – | – |
| CCN1CCC[C@H]1CNC(=O)c1ccc(-c2cnc3ccc(NCC4CC4)nn23)cc1 | 0.49 µM | – | – |
| O=C(NCCN1CCCC1)c1ccc(-c2cnc3ccc(NCc4ccc(Cl)c(Cl)c4)nn23)cc1 | > 30 µM | 0.59 µM | IC50 [1]: > 100 µM; IC50 [2]: 4.6 µM; IC50 [3]: > 100 µM; IC50 [4]: 90 µM; IC50 [5]: > 100 µM |
| O=C(NCCN1CCCCC1)c1ccc(-c2cnc3ccc(NCc4ccc(Cl)c(Cl)c4)nn23)cc1 | > 30 µM | – | – |
| O=C(NCCN1CCOCC1)c1ccc(-c2cnc3ccc(NCc4ccc(Cl)c(Cl)c4)nn23)cc1 | – | > 30 µM | – |
| NCCCNC(=O)c1ccc(-c2cnc3ccc(NCc4ccc(Cl)c(Cl)c4)nn23)cc1 | 4.7 µM | – | – |
| CC(C)(N)CNC(=O)c1ccc(-c2cnc3ccc(NCc4ccc(Cl)c(Cl)c4)nn23)cc1 | 6.5 µM | – | – |
| O=C(NCCNc1ccccc1)c1ccc(-c2cnc3ccc(NCc4ccc(Cl)c(Cl)c4)nn23)cc1 | > 30 µM | – | – |
| O=C(NC[C@@H]1CCCN1)c1ccc(-c2cnc3ccc(NCc4ccc(Cl)c(Cl)c4)nn23)cc1 | 4 µM | 0.32 µM | IC50 [1]: > 100 µM; Papp [7]: < 2 ×10⁻⁶ cm/s; IC50 [2]: 2.2 µM; IC50 [3]: > 100 µM; IC50 [4]: > 100 µM; IC50 [5]: 95 µM |
| O=C(NC[C@@H]1CCNC1)c1ccc(-c2cnc3ccc(NCc4ccc(Cl)c(Cl)c4)nn23)cc1 | 17 µM | 10 µM | – |
| O=C(NCC1CCNCC1)c1ccc(-c2cnc3ccc(NCc4ccc(Cl)c(Cl)c4)nn23)cc1 | > 30 µM | – | – |
| O=C(NC1CCNC1)c1ccc(-c2cnc3ccc(NCc4ccc(Cl)c(Cl)c4)nn23)cc1 (stereo not given) | 6.5 µM | – | – |
| O=C(NC1CCNCC1)c1ccc(-c2cnc3ccc(NCc4ccc(Cl)c(Cl)c4)nn23)cc1 | 4.4 µM | – | – |
| O=C(NCc1ccccn1)c1ccc(-c2cnc3ccc(NCc4ccc(Cl)c(Cl)c4)nn23)cc1 | > 30 µM | – | – |
| CN(C)CCN(C)C(=O)c1ccc(-c2cnc3ccc(NCc4ccc(Cl)c(Cl)c4)nn23)cc1 | 15 µM | – | – |
| NC1CN(C(=O)c2ccc(-c3cnc4ccc(NCc5ccc(Cl)c(Cl)c5)nn34)cc2)C1 | > 30 µM | – | – |
| O=C(c1ccc(-c2cnc3ccc(NCc4ccc(Cl)c(Cl)c4)nn23)cc1)N1CCC(N2CCCC2)CC1 | > 30 µM | 1.4 µM | – |
| CN1CCN(C(=O)c2ccc(-c3cnc4ccc(NCc5ccc(Cl)c(Cl)c5)nn34)cc2)CC1 | 12 µM | – | – |
| CCNC(=O)c1ccc(-c2cnc3ccc(NCc4ccc(Cl)c(Cl)c4)nn23)cc1 | 27 µM | 27 µM | – |
| NC(=O)c1ccc(-c2cnc3ccc(NCc4ccc(Cl)c(Cl)c4)nn23)cc1 | 1.7 µM | – | – |
| CNc1ccc2ncc(-c3ccc(C(=O)NC[C@@H]4CCCN4)cc3)n2n1 | 29 µM | – | – |
| CC(C)Nc1ccc2ncc(-c3ccc(C(=O)NC[C@@H]4CCCN4)cc3)n2n1 | 1.7 µM | 0.27 µM | – |
| O=C(NC[C@@H]1CCCN1)c1ccc(-c2cnc3ccc(NC4CC4)nn23)cc1 | 3.2 µM | – | – |

| SMILES | IC50 (THP-1) | IC50 [6] | other results |
| --- | --- | --- | --- |
| O=C(NC[C@@H]1CCCN1)c1ccc(-c2cnc3ccc(NCC4CC4)nn23)cc1 | 0.69 µM | 0.055 µM | IC50 [1]: > 100 µM; Papp [7]: < 2 ×10⁻⁶ cm/s; IC50 [2]: 40 µM; IC50 [3]: > 100 µM; IC50 [4]: > 100 µM; IC50 [5]: > 100 µM |
| O=C(NC[C@@H]1CCCN1)c1ccc(-c2cnc3ccc(NCc4ccccc4)nn23)cc1 | 3.7 µM | – | – |
| O=C(NC[C@@H]1CCCN1)c1ccc(-c2cnc3ccc(NCc4cccc(Cl)c4)nn23)cc1 | 2.7 µM | 0.19 µM | IC50 [1]: > 100 µM; Papp [7]: < 2 ×10⁻⁶ cm/s; IC50 [2]: > 4 µM; IC50 [3]: > 100 µM; IC50 [4]: 78 µM; IC50 [5]: > 100 µM |
| O=C(NC[C@@H]1CCCN1)c1ccc(-c2cnc3ccc(NCCO)nn23)cc1 | > 30 µM | – | – |
| O=C(NC[C@@H]1CCCN1)c1ccc(-c2cnc3ccc(NCCCO)nn23)cc1 | > 30 µM | – | – |
| CC(=O)NCCNc1ccc2ncc(-c3ccc(C(=O)NC[C@@H]4CCCN4)cc3)n2n1 | > 30 µM | – | – |
| O=C(NC[C@@H]1CCCN1)c1ccc(-c2cnc3ccc(NCCc4cnc[nH]4)nn23)cc1 | > 30 µM | 3 µM | – |
| O=C(NC[C@@H]1CCCN1)c1ccc(-c2cnc3ccc(NCCCn4ccnc4)nn23)cc1 | > 30 µM | 0.38 µM | – |
| O=C(NC[C@@H]1CCCN1)c1ccc(-c2cnc3ccc(N[C@H]4CC[C@H](O)CC4)nn23)cc1 | > 30 µM | – | – |
| CN(C)c1ccc2ncc(-c3ccc(C(=O)NC[C@@H]4CCCN4)cc3)n2n1 | 20 µM | – | – |
| O=C(NC[C@@H]1CCCN1)c1ccc(-c2cnc3ccc(N4CCOCC4)nn23)cc1 | – | > 30 µM | – |
| O=C(NC[C@@H]1CCCN1)c1ccc(-c2cnc3ccc(N4CCC(O)CC4)nn23)cc1 | – | > 30 µM | – |
| CCN(CC)CCNC(=O)c1ccc(-c2cnc3ccc(NCC4CC4)nn23)cc1 | 1.2 µM | – | – |
| CN(C)CCN(C)C(=O)c1ccc(-c2cnc3ccc(NCC4CC4)nn23)cc1 | 2.4 µM | – | – |
| CC(N)CNC(=O)c1ccc(-c2cnc3ccc(NCC4CC4)nn23)cc1 (stereo not given) | 1.5 µM | 0.31 µM | – |
| CC(CN(C)C)NC(=O)c1ccc(-c2cnc3ccc(NCC4CC4)nn23)cc1 (stereo not given) | 2.1 µM | – | – |
| O=C(c1ccc(-c2cnc3ccc(NCC4CC4)nn23)cc1)N1CCC[C@H]1CN1CCCC1 | – | 5.1 µM | – |
| O=C(c1ccc(-c2cnc3ccc(NCC4CC4)nn23)cc1)N1CCC[C@@H]1CN1CCCC1 | 2.1 µM | 0.16 µM | – |
| O=C(NC[C@H]1CCCN1)c1ccc(-c2cnc3ccc(NCC4CC4)nn23)cc1 | 1.6 µM | 0.1 µM | – |
| O=C(NC[C@@H]1CCCCN1)c1ccc(-c2cnc3ccc(NCC4CC4)nn23)cc1 | 1.5 µM | – | – |
| CN1CCC[C@H]1CNC(=O)c1ccc(-c2cnc3ccc(NCC4CC4)nn23)cc1 | 1.3 µM | 0.11 µM | – |
| NCCNC(=O)c1ccc(-c2cnc3ccc(NCc4ccc(Cl)c(Cl)c4)nn23)cc1 | 2.4 µM | – | – |
| CN(C)CCNC(=O)c1ccc(-c2cnc3ccc(NCc4ccc(Cl)c(Cl)c4)nn23)cc1 | > 30 µM | – | IC50 [3]: > 100 µM; IC50 [5]: > 100 µM |

Reference: ChEMBL document CHEMBL1221302, “Discovery of imidazo[1,2-b]pyridazine derivatives as IKKbeta inhibitors. Part 1: Hit-to-lead study and structure-activity relationship” (Bioorg Med Chem Lett, 2010)
